Test results: ChEMBL document CHEMBL2146396, “Design, synthesis and evaluation of novel metalloproteinase inhibitors based on L-tyrosine scaffold” (Bioorg Med Chem, 2012)

Experiments:
Histone deacetylase 8 = molecular target: T1, Histone deacetylase 8 (Homo sapiens, UniProt Q9BY41); assay: Inhibition of HDAC8 after 45 mins by microplate fluorometric analysis
T1 sequence (Q9BY41 whole entry): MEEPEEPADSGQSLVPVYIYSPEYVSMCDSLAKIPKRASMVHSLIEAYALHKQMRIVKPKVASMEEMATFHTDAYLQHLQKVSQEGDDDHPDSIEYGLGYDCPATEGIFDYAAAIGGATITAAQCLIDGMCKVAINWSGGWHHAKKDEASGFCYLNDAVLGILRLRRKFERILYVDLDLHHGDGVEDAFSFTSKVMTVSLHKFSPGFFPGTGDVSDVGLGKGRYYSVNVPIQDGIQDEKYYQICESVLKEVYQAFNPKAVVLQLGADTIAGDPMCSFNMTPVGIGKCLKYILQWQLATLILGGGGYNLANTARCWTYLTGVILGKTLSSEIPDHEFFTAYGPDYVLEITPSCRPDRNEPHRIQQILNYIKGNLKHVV

[1] = molecular target: 72 kDa type IV collagenase (Homo sapiens, UniProt P08253); assay: Inhibition of MMP2 using BML-P125-9090 as substrate after 30 mins by microplate reader analysis
How it was run: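 Colorimetric kit assay. Enzyme and inhibitor were preincubated 30 min at 37 °C in assay buffer equilibrated to 37 °C. Substrate was then added to start the reaction. A412 was read continuously at 1 min intervals for 10 min. IC50 was derived from the readings.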

72 kDa type IV collagenase, sequence (P08253 whole entry): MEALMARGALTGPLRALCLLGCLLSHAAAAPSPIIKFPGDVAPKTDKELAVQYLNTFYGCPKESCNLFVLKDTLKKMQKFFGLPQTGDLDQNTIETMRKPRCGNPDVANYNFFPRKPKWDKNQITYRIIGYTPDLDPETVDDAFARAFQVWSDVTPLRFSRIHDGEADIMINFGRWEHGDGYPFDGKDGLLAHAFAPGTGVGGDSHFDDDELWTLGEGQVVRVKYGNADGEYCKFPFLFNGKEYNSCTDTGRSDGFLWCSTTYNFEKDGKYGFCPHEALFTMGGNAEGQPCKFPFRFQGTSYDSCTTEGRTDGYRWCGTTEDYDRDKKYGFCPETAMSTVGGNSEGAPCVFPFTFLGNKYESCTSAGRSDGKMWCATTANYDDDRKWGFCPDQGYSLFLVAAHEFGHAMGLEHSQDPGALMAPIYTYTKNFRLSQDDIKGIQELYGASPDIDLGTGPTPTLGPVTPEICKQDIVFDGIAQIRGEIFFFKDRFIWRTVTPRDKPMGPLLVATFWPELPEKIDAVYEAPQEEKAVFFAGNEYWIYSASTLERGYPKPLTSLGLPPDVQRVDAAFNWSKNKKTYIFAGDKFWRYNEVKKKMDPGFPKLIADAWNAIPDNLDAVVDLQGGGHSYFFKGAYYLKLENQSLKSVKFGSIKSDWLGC

Structure (SMILES)	IC50 (Histone deacetylase 8)	IC50 [1]
COC(=O)[C@H](Cc1ccc(OCc2ccccc2)cc1)NC(=O)c1ccccc1	> 1000 µM	67.5 µM
COC(=O)[C@H](Cc1ccc(OCc2ccccc2)cc1)NC(=O)c1ccc(C)cc1	> 1000 µM	83.7 µM
COC(=O)[C@H](Cc1ccc(OCc2ccccc2)cc1)NC(C)=O	872 µM	27.6 µM
COC(=O)[C@H](Cc1ccc(OCc2ccccc2)cc1)NS(C)(=O)=O	754 µM	17.8 µM
COC(=O)[C@H](Cc1ccc(OCc2ccccc2)cc1)NS(=O)(=O)c1ccc(C)cc1	> 1000 µM	10.7 µM
COC(=O)[C@H](Cc1ccc(OCCc2ccccc2)cc1)NC(=O)c1ccccc1	> 1000 µM	74.6 µM
COC(=O)[C@H](Cc1ccc(OCCc2ccccc2)cc1)NC(=O)c1ccc(C)cc1	> 1000 µM	85.5 µM
COC(=O)[C@H](Cc1ccc(OCCc2ccccc2)cc1)NC(C)=O	825 µM	12.5 µM
COC(=O)[C@H](Cc1ccc(OCCc2ccccc2)cc1)NS(C)(=O)=O	> 1000 µM	2.4 µM
COC(=O)[C@H](Cc1ccc(OCCc2ccccc2)cc1)NS(=O)(=O)c1ccc(C)cc1	962 µM	6.3 µM
O=C(N[C@@H](Cc1ccc(OCc2ccccc2)cc1)C(=O)O)c1ccccc1	111 µM	9.8 µM
Cc1ccc(C(=O)N[C@@H](Cc2ccc(OCc3ccccc3)cc2)C(=O)O)cc1	> 1000 µM	8.1 µM
CC(=O)N[C@@H](Cc1ccc(OCc2ccccc2)cc1)C(=O)O	36.9 µM	3 µM
CS(=O)(=O)N[C@@H](Cc1ccc(OCc2ccccc2)cc1)C(=O)O	47.2 µM	1.4 µM
Cc1ccc(S(=O)(=O)N[C@@H](Cc2ccc(OCc3ccccc3)cc2)C(=O)O)cc1	505 µM	2.5 µM
O=C(N[C@@H](Cc1ccc(OCCc2ccccc2)cc1)C(=O)O)c1ccccc1	253 µM	7.6 µM

Structure (SMILES)	IC50 (Histone deacetylase 8)	IC50 [1]
Cc1ccc(C(=O)N[C@@H](Cc2ccc(OCCc3ccccc3)cc2)C(=O)O)cc1	386 µM	4.5 µM
CC(=O)N[C@@H](Cc1ccc(OCCc2ccccc2)cc1)C(=O)O	121 µM	0.75 µM
CS(=O)(=O)N[C@@H](Cc1ccc(OCCc2ccccc2)cc1)C(=O)O	102 µM	0.12 µM
Cc1ccc(S(=O)(=O)N[C@@H](Cc2ccc(OCCc3ccccc3)cc2)C(=O)O)cc1	> 1000 µM	0.27 µM
O=C(N[C@@H](Cc1ccc(OCc2ccccc2)cc1)C(=O)NO)c1ccccc1	9.3 µM	1.7 µM
Cc1ccc(C(=O)N[C@@H](Cc2ccc(OCc3ccccc3)cc2)C(=O)NO)cc1	30.7 µM	0.46 µM
CC(=O)N[C@@H](Cc1ccc(OCc2ccccc2)cc1)C(=O)NO	5.8 µM	0.037 µM
CS(=O)(=O)N[C@@H](Cc1ccc(OCc2ccccc2)cc1)C(=O)NO	3.6 µM	0.067 µM
Cc1ccc(S(=O)(=O)N[C@@H](Cc2ccc(OCc3ccccc3)cc2)C(=O)NO)cc1	42.4 µM	0.025 µM
O=C(N[C@@H](Cc1ccc(OCCc2ccccc2)cc1)C(=O)NO)c1ccccc1	27.8 µM	0.9 µM
Cc1ccc(C(=O)N[C@@H](Cc2ccc(OCCc3ccccc3)cc2)C(=O)NO)cc1	52.5 µM	3.9 µM
CC(=O)N[C@@H](Cc1ccc(OCCc2ccccc2)cc1)C(=O)NO	14.4 µM	0.013 µM
CS(=O)(=O)N[C@@H](Cc1ccc(OCCc2ccccc2)cc1)C(=O)NO	9.5 µM	0.029 µM
Cc1ccc(S(=O)(=O)N[C@@H](Cc2ccc(OCCc3ccccc3)cc2)C(=O)NO)cc1	82.5 µM	0.017 µM
COc1ccc(S(=O)(=O)N(CC(=O)NO)CC(C)C)cc1	–	0.014 µM
